Source: ChEMBL document CHEMBL4359928, “Scaffold Morphing To Identify Novel DprE1 Inhibitors with Antimycobacterial Activity” (ACS Med Chem Lett, 2019)
pIC50: −log10 of the molar value. In brackets after ≈: the same amount, converted by molar mass.

Legend:
[1] = system: Mycobacterium tuberculosis; test: Antimycobacterial activity against Mycobacterium tuberculosis H37Rv assessed as reduction in bacterial cell growth by resazurin reduction method; assay type: functional
[2] = Inhibition of DprE1 in Mycobacterium tuberculosis
Cytochrome P450 3A4 = Cytochrome P450 3A4 (Homo sapiens, UniProt P08684); test: Inhibition of CYP3A4 (unknown origin); assay type: ADME
Chain of Cytochrome P450 3A4 (P08684 whole entry): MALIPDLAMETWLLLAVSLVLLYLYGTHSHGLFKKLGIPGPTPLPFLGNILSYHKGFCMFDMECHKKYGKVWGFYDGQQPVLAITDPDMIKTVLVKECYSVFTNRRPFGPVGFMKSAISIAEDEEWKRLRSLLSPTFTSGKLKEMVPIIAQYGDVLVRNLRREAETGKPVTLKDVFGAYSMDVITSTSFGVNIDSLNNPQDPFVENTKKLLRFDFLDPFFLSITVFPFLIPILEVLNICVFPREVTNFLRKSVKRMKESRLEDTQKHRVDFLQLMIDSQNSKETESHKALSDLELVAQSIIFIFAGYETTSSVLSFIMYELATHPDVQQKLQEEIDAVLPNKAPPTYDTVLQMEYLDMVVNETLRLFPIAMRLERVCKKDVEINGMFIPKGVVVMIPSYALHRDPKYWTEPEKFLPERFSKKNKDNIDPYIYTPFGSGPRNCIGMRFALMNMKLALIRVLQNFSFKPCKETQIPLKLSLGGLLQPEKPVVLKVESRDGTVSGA

[3] = Permeability across basolateral to apical side in human Caco2 cells; assay type: ADME, cell-based; settings: Caco-2, read-out: permeability
[4] = Aqueous solubility of DMSO-dried solid compounds; assay type: physicochemical; settings: buffer
[5] = target: Voltage-gated inwardly rectifying potassium channel KCNH2 (Homo sapiens, UniProt Q12809); test: Inhibition of human ERG
Chain of Voltage-gated inwardly rectifying potassium channel KCNH2 (Q12809 whole entry): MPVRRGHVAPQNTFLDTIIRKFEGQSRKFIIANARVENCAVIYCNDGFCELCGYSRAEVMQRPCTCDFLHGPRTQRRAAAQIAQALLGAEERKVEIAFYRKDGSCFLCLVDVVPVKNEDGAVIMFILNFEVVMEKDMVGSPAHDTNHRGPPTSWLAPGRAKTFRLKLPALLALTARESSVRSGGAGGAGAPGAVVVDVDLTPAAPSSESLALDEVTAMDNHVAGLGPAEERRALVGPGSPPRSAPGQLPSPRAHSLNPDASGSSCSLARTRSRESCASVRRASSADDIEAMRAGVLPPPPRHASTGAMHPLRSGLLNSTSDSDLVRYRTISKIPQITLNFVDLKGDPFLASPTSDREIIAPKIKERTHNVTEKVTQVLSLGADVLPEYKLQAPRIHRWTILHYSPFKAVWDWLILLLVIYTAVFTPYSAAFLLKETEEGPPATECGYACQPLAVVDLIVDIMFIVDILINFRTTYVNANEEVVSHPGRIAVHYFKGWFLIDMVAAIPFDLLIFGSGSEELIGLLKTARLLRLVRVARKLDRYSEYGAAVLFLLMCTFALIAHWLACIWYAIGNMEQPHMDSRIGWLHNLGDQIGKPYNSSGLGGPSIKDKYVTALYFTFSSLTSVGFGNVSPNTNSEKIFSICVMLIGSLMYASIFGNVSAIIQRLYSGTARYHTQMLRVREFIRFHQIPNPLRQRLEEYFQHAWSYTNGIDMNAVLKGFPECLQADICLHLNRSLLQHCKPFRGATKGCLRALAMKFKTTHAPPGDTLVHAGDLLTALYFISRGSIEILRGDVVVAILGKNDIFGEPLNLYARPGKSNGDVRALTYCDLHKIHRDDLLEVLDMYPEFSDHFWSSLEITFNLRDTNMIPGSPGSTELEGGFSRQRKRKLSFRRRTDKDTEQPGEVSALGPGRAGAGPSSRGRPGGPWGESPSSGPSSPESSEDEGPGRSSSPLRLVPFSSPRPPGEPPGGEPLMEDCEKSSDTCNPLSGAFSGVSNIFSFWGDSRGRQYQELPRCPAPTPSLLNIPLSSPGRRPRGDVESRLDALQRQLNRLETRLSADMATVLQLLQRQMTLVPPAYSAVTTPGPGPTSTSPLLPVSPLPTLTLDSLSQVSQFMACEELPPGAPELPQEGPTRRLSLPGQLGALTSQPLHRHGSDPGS

Cytochrome P450 2D6 = Cytochrome P450 2D6 (Homo sapiens, UniProt P10635); test: Inhibition of CYP2D6 (unknown origin); assay type: ADME
Chain of Cytochrome P450 2D6 (P10635 whole entry): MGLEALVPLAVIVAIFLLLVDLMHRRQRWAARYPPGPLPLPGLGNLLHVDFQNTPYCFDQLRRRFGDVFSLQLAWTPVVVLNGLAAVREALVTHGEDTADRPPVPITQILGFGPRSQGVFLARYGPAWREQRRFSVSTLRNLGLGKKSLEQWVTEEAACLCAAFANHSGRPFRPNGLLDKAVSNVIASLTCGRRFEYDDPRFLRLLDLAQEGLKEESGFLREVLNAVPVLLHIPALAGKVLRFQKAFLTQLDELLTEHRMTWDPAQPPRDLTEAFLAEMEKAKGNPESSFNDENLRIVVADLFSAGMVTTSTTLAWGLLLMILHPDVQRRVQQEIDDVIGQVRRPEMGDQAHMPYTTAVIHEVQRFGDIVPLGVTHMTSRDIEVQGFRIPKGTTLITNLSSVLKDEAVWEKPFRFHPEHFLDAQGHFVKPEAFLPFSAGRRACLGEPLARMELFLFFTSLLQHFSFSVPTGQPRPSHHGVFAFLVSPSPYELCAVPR

[6] = Permeability across apical to basolateral side in human Caco2 cells; assay type: ADME, cell-based; settings: Caco-2, read-out: permeability
Cytochrome P450 1A2 = Cytochrome P450 1A2 (Homo sapiens, UniProt P05177); test: Inhibition of CYP1A2 (unknown origin); assay type: ADME
Chain of Cytochrome P450 1A2 (P05177 whole entry): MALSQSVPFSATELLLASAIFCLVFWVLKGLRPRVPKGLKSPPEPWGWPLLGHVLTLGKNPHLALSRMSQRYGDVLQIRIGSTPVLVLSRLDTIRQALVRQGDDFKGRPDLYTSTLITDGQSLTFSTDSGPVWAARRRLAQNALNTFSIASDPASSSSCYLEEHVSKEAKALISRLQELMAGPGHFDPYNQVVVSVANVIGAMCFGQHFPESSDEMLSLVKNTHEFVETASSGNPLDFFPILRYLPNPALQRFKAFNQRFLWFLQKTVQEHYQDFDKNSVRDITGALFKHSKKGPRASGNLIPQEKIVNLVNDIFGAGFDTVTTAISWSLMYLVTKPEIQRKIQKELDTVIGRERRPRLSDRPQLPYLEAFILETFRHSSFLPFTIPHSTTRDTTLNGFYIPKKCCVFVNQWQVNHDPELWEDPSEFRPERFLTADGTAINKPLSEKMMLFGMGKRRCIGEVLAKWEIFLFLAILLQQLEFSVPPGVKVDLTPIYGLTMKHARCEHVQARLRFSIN

[7] = Lipophilicity, logD of compound; assay type: physicochemical; settings: octanol/water
[8] = Protein binding in human plasma assessed as free fraction; assay type: ADME, cell-free
Cytochrome P450 2C9 = Cytochrome P450 2C9 (Homo sapiens, UniProt P11712); test: Inhibition of CYP2C9 (unknown origin); assay type: ADME
Chain of Cytochrome P450 2C9 (P11712 whole entry): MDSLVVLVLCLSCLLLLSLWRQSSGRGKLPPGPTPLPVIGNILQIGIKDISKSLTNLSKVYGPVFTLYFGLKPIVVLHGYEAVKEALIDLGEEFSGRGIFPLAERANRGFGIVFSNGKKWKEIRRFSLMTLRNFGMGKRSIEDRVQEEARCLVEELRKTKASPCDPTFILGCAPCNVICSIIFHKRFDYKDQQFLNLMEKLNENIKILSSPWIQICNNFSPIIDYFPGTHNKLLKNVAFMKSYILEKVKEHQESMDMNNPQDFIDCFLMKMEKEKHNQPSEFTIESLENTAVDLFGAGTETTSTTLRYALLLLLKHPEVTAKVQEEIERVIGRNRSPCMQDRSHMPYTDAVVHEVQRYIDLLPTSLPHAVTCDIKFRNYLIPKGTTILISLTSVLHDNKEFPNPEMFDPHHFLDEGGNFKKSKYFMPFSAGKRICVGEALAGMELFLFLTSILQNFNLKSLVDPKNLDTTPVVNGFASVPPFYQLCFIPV

Cytochrome P450 2C19 = Cytochrome P450 2C19 (Homo sapiens, UniProt P33261); test: Inhibition of CYP2C19 (unknown origin); assay type: ADME
Chain of Cytochrome P450 2C19 (P33261 whole entry): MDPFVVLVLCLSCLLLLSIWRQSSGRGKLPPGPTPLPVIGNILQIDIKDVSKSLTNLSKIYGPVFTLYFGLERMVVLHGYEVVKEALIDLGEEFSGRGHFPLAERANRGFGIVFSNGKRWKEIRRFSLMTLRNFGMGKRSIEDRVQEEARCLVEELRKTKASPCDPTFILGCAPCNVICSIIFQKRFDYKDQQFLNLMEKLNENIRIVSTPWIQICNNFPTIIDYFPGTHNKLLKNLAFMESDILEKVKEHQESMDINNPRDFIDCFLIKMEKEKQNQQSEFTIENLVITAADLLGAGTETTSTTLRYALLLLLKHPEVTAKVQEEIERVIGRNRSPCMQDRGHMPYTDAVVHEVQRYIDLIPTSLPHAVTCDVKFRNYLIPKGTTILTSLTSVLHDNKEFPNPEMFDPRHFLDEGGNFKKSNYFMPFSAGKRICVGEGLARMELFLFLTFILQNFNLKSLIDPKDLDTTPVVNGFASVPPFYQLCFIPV

[9] = Clearance in rat; assay type: ADME; settings: in vivo
[10] = system: Mycobacterium tuberculosis; test: Bactericidal activity against Mycobacterium tuberculosis; assay type: functional
[11] = Tmax in BALB/c mouse infected with Mycobacterium tuberculosis H37Rv at 10 mg/kg, po administered for 4 weeks starting from day 28 post infection; assay type: ADME, organism-based; settings: in vivo
Procedure, shortened: (§1)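 Male BALB/c mice with chronic TB, aerosol-infected, given 10 or 30 mg/kg orally in multiple doses over a 4-week course that began 28 days post-infection. Plasma concentration–time profiles were taken from infected animals. PK parameters are reported as mean ± SD, n = 3.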

Nocardia farcinica = test: Antibacterial activity against Nocardia farcinica; assay type: functional
[12] = system: Mycolicibacterium smegmatis; test: Antimycobacterial activity against Mycobacterium smegmatis mc2 155 assessed as reduction in bacterial cell growth by resazurin reduction method; assay type: functional
Staphylococcus aureus = test: Antibacterial activity against Staphylococcus aureus; assay type: functional
Proteus vulgaris = test: Antibacterial activity against Proteus vulgaris; assay type: functional
[13] = Half life in BALB/c mouse infected with Mycobacterium tuberculosis H37Rv at 30 mg/kg, po administered for 4 weeks starting from day 28 post infection; assay type: ADME, organism-based; settings: in vivo; procedure, shortened: as §1
[14] = Half life in BALB/c mouse infected with Mycobacterium tuberculosis H37Rv at 10 mg/kg, po administered for 4 weeks starting from day 28 post infection; assay type: ADME, organism-based; settings: in vivo; procedure, shortened: as §1
Pseudomonas putida = test: Antibacterial activity against Pseudomonas putida; assay type: functional
[15] = Oral bioavailability in rat; assay type: ADME, organism-based; settings: in vivo
[16] = AUC (0 to infinity) in BALB/c mouse infected with Mycobacterium tuberculosis H37Rv at 10 mg/kg, po administered for 4 weeks starting from day 28 post infection; assay type: ADME, organism-based; parameters: dose 10 mg/kg, time infinity, route oral; settings: in vivo; procedure, shortened: as §1
Escherichia coli = test: Antibacterial activity against Escherichia coli; assay type: functional
[17] = Toxicity in BALB/c mouse infected with Mycobacterium tuberculosis H37Rv assessed as gross pathology at 10 to 30 mg/kg, po administered for 4 weeks starting from day 28 infection; assay type: organism-based; settings: in vivo, 672 h
Procedure, shortened: (§2)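 Infected BALB/c mice received repeated oral dosing for 4 weeks in the chronic efficacy study. Adverse events were assessed as body weight loss, organ weight loss and gross pathology.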

Pseudomonas aeruginosa = test: Antibacterial activity against Pseudomonas aeruginosa; assay type: functional
[18] = Cmax in BALB/c mouse infected with Mycobacterium tuberculosis H37Rv at 10 mg/kg, po administered for 4 weeks starting from day 28 post infection; assay type: ADME, organism-based; parameters: dose 10 mg/kg, route oral; settings: in vivo; procedure, shortened: as §1
Prescottella equi = test: Antibacterial activity against Rhodococcus equi; assay type: functional; settings: Rhodococcus (subgen. Prescottella) equi
[19] = system: Corynebacterium glutamicum; test: Antibacterial activity against Corynebacterium glutamicum; assay type: functional
[20] = system: Mycobacterium tuberculosis; test: Bactericidal activity against Mycobacterium tuberculosis infected in mouse assessed as reduction in colony forming unit at 1 to 2 times of antimycobacterial MIC incubated for 10 days; assay type: functional
[21] = system: Corynebacterium pseudotuberculosis; test: Antibacterial activity against Corynebacterium pseudotuberculosis; assay type: functional
Enterococcus faecalis = test: Antibacterial activity against Enterococcus faecalis; assay type: functional
[22] = system: Mycobacterium tuberculosis; test: Antimycobacterial activity against Mycobacterium tuberculosis H37Rv infected in BALB/c mouse assessed as reduction in bacterial burden in mouse lung at 30 mg/kg, po administered for 4 weeks starting from day 28 post infection; assay type: functional
Procedure, shortened: (§3)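 Chronic TB model in BALB/c mice infected by the aerosol route. Oral treatment began 28 days post-infection and ran 4 weeks. Bacterial burden was read as log10 CFU in lungs and spleen.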

[23] = system: Mycobacterium tuberculosis; test: Antimycobacterial activity against Mycobacterium tuberculosis H37Rv infected in BALB/c mouse assessed as reduction in bacterial burden in mouse spleen at 30 mg/kg, po administered for 4 weeks starting from day 28 post infection; assay type: functional; procedure, shortened: as §3
[24] = system: Corynebacterium pseudodiphtheriticum; test: Antibacterial activity against Corynebacterium pseudodiphtheria; assay type: functional
[25] = Cmax in BALB/c mouse infected with Mycobacterium tuberculosis H37Rv at 30 mg/kg, po administered for 4 weeks starting from day 28 post infection; assay type: ADME, organism-based; parameters: dose 30 mg/kg, route oral; settings: in vivo; procedure, shortened: as §1
[26] = Toxicity in BALB/c mouse infected with Mycobacterium tuberculosis H37Rv assessed as body weight loss at 10 to 30 mg/kg, po administered for 4 weeks starting from day 28 infection; assay type: organism-based; settings: in vivo, 672 h; procedure, shortened: as §2
[27] = Tmax in mouse at MIC in presence of CYP pan inhibitor 1-aminobenzotriazole; assay type: ADME; settings: in vivo
[28] = system: Mycobacterium tuberculosis; test: Bactericidal activity against Mycobacterium tuberculosis infected in human THP1 cells assessed as reduction in colony forming unit at antimycobacterial MIC incubated for 7 days; assay type: functional
Rhodococcus = test: Antibacterial activity against Rhodococcus sps; assay type: functional
[29] = AUC (0 to infinity) in BALB/c mouse infected with Mycobacterium tuberculosis H37Rv at 30 mg/kg, po administered for 4 weeks starting from day 28 post infection; assay type: ADME, organism-based; parameters: dose 30 mg/kg, route oral, time infinity; settings: in vivo; procedure, shortened: as §1
[30] = Toxicity in BALB/c mouse infected with Mycobacterium tuberculosis H37Rv assessed as organ weight loss at 10 to 30 mg/kg, po administered for 4 weeks starting from day 28 infection; assay type: organism-based; settings: in vivo, 672 h; procedure, shortened: as §2
Bacillus subtilis = test: Antibacterial activity against Bacillus subtilis; assay type: functional
Listeria monocytogenes = test: Antibacterial activity against Listeria monocytogenes; assay type: functional
[31] = Tmax in BALB/c mouse infected with Mycobacterium tuberculosis H37Rv at 30 mg/kg, po administered for 4 weeks starting from day 28 post infection; assay type: ADME, organism-based; settings: in vivo; procedure, shortened: as §1
[32] = Mycobacterium tuberculosis, H37Rv, read-out: MIC

## COc1cc(C(=O)NCC(F)F)c2ncn(Cc3ncnc(N(C)C)c3C)c2c1
[1]; [32]
  MIC: < 0.39 µM
[2]
  pIC50: 8.05

## COc1cc(C(=O)NCCF)c2ncn(Cc3ncnc(N(C)C)c3C)c2c1
Cytochrome P450 3A4
  pIC50: < 4.30
[3]
  Papp B→A: 22 ×10⁻⁶ cm/s
[4]
  solubility: > 1000 µM
[5]
  pIC50: < 4.48
Cytochrome P450 2D6
  pIC50: < 4.30
[1]; [32]
  MIC: < 0.39 µM
[6]
  Papp A→B: 26 ×10⁻⁶ cm/s
Cytochrome P450 1A2
  pIC50: < 4.30
[7]
  logD: 2 to 2.1
[8]
  fraction unbound: 0.31
Cytochrome P450 2C9
  pIC50: < 4.30
[2]
  pIC50: 7.80
Cytochrome P450 2C19
  pIC50: < 4.30

## CO[C@H]1/C=C/O[C@@]2(C)Oc3c(C)c(O)c4c(O)c(c(/C=N/N5CCN(C)CC5)c(O)c4c3C2=O)NC(=O)/C(C)=C\C=C\[C@H](C)[C@H](O)[C@@H](C)[C@@H](O)[C@@H](C)[C@H](OC(C)=O)[C@@H]1C [RIFAMPIN]
[1]; [32]
  MIC: 0.01 µM (≈ 0.00823 µg/mL)

## COc1ncnc(Cn2cc(C(=O)NCCO)c3ncc(C)cc32)c1C [TBA-7371]
[9]
  clearance: 27 mL/min/kg
[1]
  MIC: 0.78 µM (≈ 0.277 µg/mL)
[10]
  MBC: 1.56 µM (≈ 0.554 µg/mL)

## Cc1cc(C(=O)NCCF)c2ncn(Cc3ncnc(OC(F)F)c3C)c2c1
[1]; [32]
  MIC: < 0.39 µM
[2]
  pIC50: 7.80

## Cc1cc(C(=O)NCCF)c2ncn(Cc3ncnc(N(C)C)c3C)c2c1
[1]; [32]
  MIC: < 0.39 µM
[2]
  pIC50: 8.05

## Cc1cc(C(=O)NCC(F)F)c2ncn(Cc3ncnc(N(C)C)c3C)c2c1
[1]; [32]
  MIC: < 0.39 µM
[2]
  pIC50: 8.40

## COc1ncnc(Cn2cnc3c(C(=O)NCCF)cccc32)c1C
[11]
  Tmax: 2 h
Nocardia farcinica
  MIC: > 200 µM
[12]
  MIC: 0.78 to 1.56 µM (≈ 0.268 to 0.536 µg/mL)
Staphylococcus aureus
  MIC: > 200 µM
Proteus vulgaris
  MIC: > 200 µM
Cytochrome P450 3A4
  pIC50: < 4.30
[13]
  half-life: 5.9 h
[14]
  half-life: 4.5 h
[3]
  Papp B→A: 14 ×10⁻⁶ cm/s
Pseudomonas putida
  MIC: > 200 µM
[15]
  bioavailability: 114%
[16]
  AUC(0-inf): 13.5 µM·h
[4]
  solubility: 152 µM (≈ 52.2 µg/mL)
[5]
  pIC50: < 4.48
Cytochrome P450 2D6
  pIC50: < 4.30
[9]
  clearance: 48 mL/min/kg
Escherichia coli
  MIC: > 200 µM
[17]
  Activity: Non-Toxic
Pseudomonas aeruginosa
  MIC: > 200 µM
[18]
  Cmax: 5.1 µM
Prescottella equi
  MIC: > 200 µM
[1]; [32]
  MIC: 1.56 to 3.12 µM (≈ 0.536 to 1.07 µg/mL)
[10]
  MBC: 1.56 µM (≈ 0.536 µg/mL)
[6]
  Papp A→B: 37 ×10⁻⁶ cm/s
[19]
  MIC: > 200 µM
[20]
  Activity: >3 log10CFU
[21]
  MIC: > 200 µM
Cytochrome P450 1A2
  pIC50: < 4.30
Enterococcus faecalis
  MIC: > 200 µM
[22]
  Activity: 1.5 log10CFU
[23]
  Activity: 1 log10CFU
[7]
  logD: 1.9
[24]
  MIC: > 200 µM
[25]
  Cmax: 18.3 µM
[8]
  fraction unbound: 0.32
[26]
  Activity: Non-Toxic
[27]
  Tmax: 6 to 10 h
[28]
  Activity: 1 log10CFU
Rhodococcus
  MIC: > 200 µM
[29]
  AUC(0-inf): 78.6 µM·h
[30]
  Activity: Non-Toxic
Cytochrome P450 2C9
  pIC50: < 4.30
[2]
  pIC50: 7.47
Bacillus subtilis
  MIC: > 200 µM
Cytochrome P450 2C19
  pIC50: < 4.30
Listeria monocytogenes
  MIC: > 200 µM
[31]
  Tmax: 3 h

## COc1cc(C(=O)NCCF)c2ncn(Cc3ncnc(OC)c3C)c2c1
[1]; [32]
  MIC: < 0.39 µM
[2]
  pIC50: 8.30

## COc1ncnc(Cn2cnc3c(C(=O)NCCF)cc(C)cc32)c1C
[1]; [32]
  MIC: 0.78 µM (≈ 0.279 µg/mL)
[2]
  pIC50: 8.10

## C[C@H]1COC2(CCN(c3nc(=O)c4cc(C(F)(F)F)cc([N+](=O)[O-])c4s3)CC2)O1 [BTZ-043]
[1]; [32]
  MIC: 0.003 to 0.006 µM (≈ 0.00129 to 0.00259 µg/mL)

## NNC(=O)c1ccncc1 [ISONIAZID]
[1]; [32]
  MIC: 0.44 µM (≈ 0.0603 µg/mL)

## COc1cc(C(=O)NCC(F)F)c2ncn(Cc3ncnc(OC(F)F)c3C)c2c1
[1]; [32]
  MIC: < 0.39 µM
[2]
  pIC50: 8.30
